Test results published in paper PMC8048885 (International Journal of Cancer, 2021).
Like-named read-outs stand apart in the source and are kept apart here.

Columns and labels:
[1] = tested on: CYP1A2; conditions: cited from earlier work
[2] = tested on: intragastric pH; conditions: cited from earlier work
[3] = tested on: gastric H+/K+ adenosine triphosphatase (ATPase); conditions: porcine gastric vessels, cited from earlier work
[4] = tested on: STS; type: in vivo, human; conditions: for median PFS: pazopanib 800 mg fasted cohort
Method in brief: (§1)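 PFS was defined as time on treatment until progression or death and analysed per tumour type, with GAS vs no GAS groups (PPI/H2A use on the days before first Cmin). Median PFS came from Kaplan-Meier with log rank test, and hazard ratios from univariate Cox regression; P<.05 was significant. Patients with GI abnormalities or on strong CYP3A4 inducers/inhibitors were excluded.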

[5] = cited from earlier work
[6] = cited from earlier work; remark: listed apart in the source
[7] = tested on: advanced RCC; type: in vivo, human; conditions: univariate Cox regression
Method in brief: as §1

[8] = first steady-state pazopanib trough concentration; type: in vivo, human
Method in brief: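 Observational study. Patients took the study drug 800 mg OD fasted or 600 mg OD with food and were advised to take a PPI/H2A 1 hour later; antacid users were counted as non-GAS. Only the first steady-state (>7 consecutive days) plasma trough was used, measured by validated HPLC-MS/MS.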

SMILES | effect on CYP1A2 [1] | duration of pH elevation >4 ([2]; omeprazole 20 mg) | time to fully inhibit the H+, K+ ATPase [3] [min] | duration of pH elevation >4 ([2]; pantoprazole 40 mg) | inhibition of H+, K+ ATPase ([3]; at 45 minutes) [%] | median PFS ([4]; with GAS) [weeks] | median PFS ([4]; without GAS) [weeks] | hazard ratio for progression or death, with vs without GAS ([4]; univariate Cox regression) | increase of exposure on intake with a high caloric meal [5] | oral bioavailability [5] | decrease of mean pazopanib Cmin levels ([5]; esomeprazole administered 12 hours after fasted intake of pazopanib) [%] | solubility in aqueous solutions ([6]; above pH 4) | solubility in aqueous solutions ([6]; pH 1) | hazard ratio for PFS, with vs without GAS [7] | percentage of patients with Cmin below the target threshold of 20.5 mg/L ([8]; pazopanib 600 mg taken with food, with GAS) [%] | percentage of patients with Cmin below the target threshold of 20.5 mg/L ([8]; pazopanib 600 mg taken with food, without GAS) [%] | percentage of patients with Cmin below the target threshold of 20.5 mg/L ([8]; pazopanib 800 mg taken fasted, with GAS) [%] | percentage of patients with Cmin below the target threshold of 20.5 mg/L ([8]; pazopanib 800 mg taken fasted, without GAS) [%]
COc1ccc2[nH]c([S+]([O-])Cc3ncc(C)c(OC)c3C)nc2c1 (stereo not shown) [omeprazole] | dose‐dependent inducer of CYP1A2 | 49.16 % of the day | 30 | – | – | – | – | – | – | – | – | – | – | – | – | – | – | –
COc1ccnc(C[S+]([O-])c2nc3ccc(OC(F)F)cc3[nH]2)c1OC (stereo not shown) [pantoprazole] | does not affect CYP1A2 | – | – | 41.94 % of the day | 50 | – | – | – | – | – | – | – | – | – | – | – | – | –
Cc1ccc(Nc2nccc(N(C)c3ccc4c(C)n(C)nc4c3)n2)cc1S(N)(=O)=O [pazopanib] | – | – | – | – | – | 17 | 32 | 3.89 | ~ 2 fold | approximately 21% | 36 | practically insoluble | slightly soluble | 1.13 | 26.9 | 14 | 33.3 | 19.5
